Assay results reported in ChEMBL document CHEMBL3272018, “Synthesis of aziridinylallylaminophosphine oxides and sulfides as potential adjuvant cancer chemotherapeutic agents” (J Med Chem, 1976).
The source made the active and inactive calls. The rule behind the calls is not given here.

How the values were obtained:
[1] = tested on: Rattus norvegicus; assay: Toxicity in rat allografted with rat Walker 256 cells intramuscularly assessed as change in body weight at 3 mg/kg, qd administered for 5 days; type: organism-based; set-up: dose 3 mg/kg, route intramuscular; conditions: in vivo, im, 120 h
Method in brief: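 Walker 256 carcinoma solid-tumour system in rats (parent line, or the line resistant to cytoxan). Dosing was one injection per day for 5 days. Toxicity was taken as the average net body-weight change of the treated group minus the average net weight change of the untreated tumour-bearing controls, in grams.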

[2] = tested on: W256; assay: Antitumor activity against rat Walker 256 cells intramuscularly allografted in rat assessed as survival rate at 3 mg/kg, qd administered for 5 days; type: functional, organism-based; set-up: dose 3 mg/kg
Method in brief: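 Rats bearing Walker 256 carcinoma as a solid tumor; lines 1-8 use a cytoxan-resistant Walker 256 subline. Dosed once daily for 5 days. Treated (T) and untreated control (C) groups are compared, and the response is given as T/C percentage, reflecting increase in survival time. Host weight change is the average weight change of the test group minus that of the controls, in grams.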

[3] = tested on: W256; assay: Antitumor activity against rat Walker 256 cells intramuscularly allografted in rat assessed as tumor growth inhibition at 3 mg/kg, qd administered for 5 days relative to control; type: functional; conditions: W256, im, 120 h, route intramuscular, read-out: TGI
Method in brief: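 Walker 256 carcinoma grown as a solid tumour in rats, with one injection daily for 5 days. Response is given as T/C %, the treated-group measure over the untreated-control tumour measure; a smaller value means more activity. Host toxicity is the mean net weight change of treated minus control animals, in grams.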

[4] = Toxicity in rat allografted with rat Walker 256 cells intramuscularly; type: organism-based
[5] = tested on: W256; assay: Antitumor activity against rat Walker 256 cells intramuscularly allografted in rat assessed as tumor growth inhibition; type: functional; conditions: W256, im
Method in brief: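 Dosed once daily for 5 days. Response is tumor progression in treated (T) versus untreated control (C) animals, expressed as T/C percentage. Host weight change is reported as the average net weight change of the test group minus that of the controls, in grams.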

[6] = Therapeutic index, ratio of LD50 for rat allografted with rat Walker 256 cells to ED10 for antitumor activity against rat Walker 256 cells intramuscularly allografted in rat; type: cell-based; conditions: read-out: TI
Method in brief: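 Therapeutic index is LD50/ED10 in the Walker 256 solid tumour system. ED10 is the dose giving a 10% tumour weight reduction, with values extrapolated from dose-response data.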

[7] = tested on: Musca domestica; assay: Toxicity in male house fly assessed as lowest dose required to cause complete sterility administered in sugar; type: organism-based; conditions: in vivo, po
[8] = tested on: Musca domestica; assay: Toxicity in male house fly assessed as lowest dose required to cause complete sterility administered in food; type: organism-based; conditions: in vivo, po

Compound	Activity [1] [g]	Activity [2]	inhibition in vivo at 3 mg/kg [3] [%]	LD50 [4] [mg/kg]	ED10 [5] [mg/kg]	selectivity ratio [6]	Activity [7] [%]	Activity [8] [%]
C=CCN(CC=C)P(=S)(N1CC1C)N1CC1C (stereo not given)	-7	Active	14	7	0.7	10	1	1
C=CCN(C1=CCCCC1)P(=O)(N1CC1)N1CC1	–	–	–	–	–	–	1	1
